These results are taken from paper PMC5338879 (Journal of Hypertension, 2016).

“Also recorded” adds a separate entry of the source.

For series [1], the system named is men with erectile dysfunction. The settings on record: single sc doses of 4–6 mg; cited from earlier work.
For series [2] the following is noted: high sc doses, men with erectile dysfunction; cited from earlier work.
For series [3] the following is noted: intranasal administration; cited from earlier work.
Series [4] concerns premenopausal women with female sexual dysfunction. In words: Protocol-directed blood pressure-related withdrawals after randomization. It counts as in vivo, human. Summed up: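 Ambulatory BP records were screened manually and programmatically for SBP ≥150 mmHg, DBP ≥95 mmHg, SBP rise ≥30 mmHg or DBP rise ≥15 mmHg. Flagged reports went to safety staff, including a hypertension expert blinded to treatment, who also reviewed activities, HR and other medications. Participants meeting the prespecified criteria (absolute level, change from baseline, duration) were withdrawn.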

For series [5] the test system is unchanged. In words: Ambulatory BP and heart rate monitoring after in-clinic subcutaneous doses. It counts as in vivo, human. The settings on record: for Increase in ambulatory SBP relative to placebo (abstract): second of two doses, 0 to 4-h postdose interval. Put shortly: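 Premenopausal women aged ≥21 years were randomized 1:1:1:1 to placebo or 0.75, 1.25 or 1.75 mg sc (anterior thigh or abdomen). The ambulatory monitor was fitted before each in-clinic dose and recorded at 15-min intervals. Baseline was the single-blind in-clinic placebo dose, and changes were placebo-subtracted over 0–4, >4–8, >8–24 and 0–24 h. SBP shifts were counted per 15 min against thresholds of 10/15 mmHg change and 150/160 mmHg absolute.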

Series [6] in a line: Plasma pharmacokinetics after in-clinic subcutaneous doses. It counts as in vivo, human. Particulars: for Cmax, mean: plasma, LC-MS/MS. Summed up: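 Blood was sampled predose and at 0.5, 1.0 and 2.0 h postdose at both double-blind in-clinic sc dosing visits (0.75, 1.25 or 1.75 mg). Plasma was assayed by validated LC-MS/MS. Noncompartmental analysis gave Cmax, Tmax, […] and AUC(0–2). For each dose level and visit, mean Cmax, range and coefficient of variation were reported.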

For series [7], the system named is premenopausal women with female sexual dysfunction. In words: Treatment-emergent adverse events, 12-week double-blind treatment. It counts as in vivo, human. The settings on record: all bremelanotide dosages; no marked dosage dependence. Put shortly: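 Adverse events were queried at every clinic visit after screening. Physical examination, vital signs, 12-lead ECG and clinical laboratory tests were also performed. Events were tabulated in all participants given at least one double-blind dose.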

[8] abbreviates: initial in-clinic dose, linear regression, all dose levels.

`CCCC[C@H](NC(C)=O)C(=O)N[C@H]1CC(=O)NCCCC[C@@H](C(=O)O)NC(=O)[C@H](Cc2c[nH]c3ccccc23)NC(=O)[C@H](CCCN=C(N)N)NC(=O)[C@@H](Cc2ccccc2)NC(=O)[C@H](Cc2cnc[nH]2)NC1=O` [bremelanotide]: the “Transient increases in clinic SBP” value in series [1] is 4–5 mmHg. For the same compound, the time to peak (Tmax) in series [2] is 0.5 to 1 h. The mean half-life in series [2] is 1.9 to 2.7 h. For the same compound, the Variability in bioavailability entry in series [3] is given as “wide variability in bioavailability”. For the same compound, the “Participants withdrawn after randomization (BP-related)” value was 4% in series [4] (after a 0.75-mg dose, of 100); 9% in series [4] (after a 1.25-mg dose, of 99); 7% in series [4] (after a 1.75-mg dose, of 98). Further, the “Proportion of SBP shift events lasting 15 min or less” value in series [5] (after bremelanotide dosing) was 88%. In addition, the “Number of clinically important shifts in SBP (>10 or >15 mmHg) lasting more than 30 min” value in series [5] (all bremelanotide doses) was “three”. Besides, the “Patients with SBP increase at least 15 mmHg for more than 30 min” value in series [5] (any bremelanotide group) is on record as “No patient”. In addition, the “Patients with SBP more than 180 mmHg for more than 15 min” value in series [5] (any bremelanotide group) is listed as “No patient; also recorded: no sustained elevations”. Moreover, the “Relationship between maximal change in HR and Cmax” value in series [5] (setting [8]) is “no relationship observed”. Also, the “Relationship between maximal change in SBP and Cmax” value in series [5] (setting [8]) was “no relationship observed”. Besides, the “Duration of peak increases in ambulatory BP” value in series [5] (sc doses, typically) is on record as “less than 15 min”. The “Increase in ambulatory SBP relative to placebo (abstract)” value in series [5] (1.25 mg sc, P 0.076) is 3.0 mmHg; in series [5] (1.75 mg sc, P 0.027), 3.2 mmHg. The “Mean HR reductions” value in series [5] (subcutaneous doses, up to 8 h following administration) was 4.6–6.6 bpm. In addition, in series [6] (0.75, 1.25, 1.75 mg sc, both in-clinic doses), the “Dose proportionality of pharmacokinetics” value is “dose proportionality; also recorded: dose-proportional increases in concentrations”. In series [6] (human, in vivo, sc, 0.75 mg), this compound gave a Cmax of 37.5 ng/mL. Besides, the “Cmax, mean” value in series [6] (second in-clinic dose 0.75 mg sc, n 89) was determined as 37.3 ng/mL; in series [6] (second in-clinic dose 1.25 mg sc, n 84), 60.1 ng/mL; in series [6] (second in-clinic dose 1.75 mg sc, n 88), 77.7 ng/mL. Moreover, the “Most common adverse events” value in series [7] was “nausea, flushing, and headache”.

As usually defined, the Tmax is the time from dosing to the highest level. Broadly, the Cmax is the highest concentration seen after dosing.
